M5 PAM = human M5 muscarinic receptor positive allosteric modulators, primary screen, CHO-K1 cells, Fluo-8 calcium fluorescence. CHO-K1 hM5, ACh EC20 PAM; 0% = ACh EC20, 100% = ACh EC100. activation, % at 3 µM. 0.3% of 360,000 active;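 active means activation above the run cutoff, the mean activation of all test compounds plus 3 SD, cut at about 18% in these data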
Target sequence (P08912 whole entry, looked up): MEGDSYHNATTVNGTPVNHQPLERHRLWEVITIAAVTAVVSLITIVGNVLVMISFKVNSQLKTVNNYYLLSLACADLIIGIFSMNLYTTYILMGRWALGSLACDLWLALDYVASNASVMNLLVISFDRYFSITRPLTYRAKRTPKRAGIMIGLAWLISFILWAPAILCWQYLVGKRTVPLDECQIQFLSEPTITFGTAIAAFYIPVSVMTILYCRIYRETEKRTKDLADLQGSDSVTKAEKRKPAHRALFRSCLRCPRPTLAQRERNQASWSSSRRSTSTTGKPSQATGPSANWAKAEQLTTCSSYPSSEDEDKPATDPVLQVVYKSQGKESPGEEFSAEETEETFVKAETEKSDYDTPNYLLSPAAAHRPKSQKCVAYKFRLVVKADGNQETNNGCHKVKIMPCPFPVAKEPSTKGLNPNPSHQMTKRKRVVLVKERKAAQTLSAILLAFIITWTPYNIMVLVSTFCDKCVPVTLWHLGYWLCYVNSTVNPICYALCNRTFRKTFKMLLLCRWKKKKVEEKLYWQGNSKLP
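Measured by: Fluo-8 calcium fluorescence; material: human M5 receptor in CHO-K1 cells; schedule: Post-acetylcholine fluorescence recording 140 s; benchmarks: low control EC20 acetylcholine (0%), high control EC100 acetylcholine (100%); read-out: Max/basal fluorescence ratio as % of EC20–EC100 ACh window; compound: single dose, 3 µM nominal final test concentration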
CHRM5 antagonist = human M5 muscarinic receptor antagonists, primary screen, CHO cells, Fluo-8 calcium fluorescence | inhibition, % at 3 µM | AID 624040, 2012 | CHO-hM5 cells, ACh EC80 | 0.59% of 360,000 active | Muscarinic acetylcholine receptor M5 (Homo sapiens), P08912;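 active means inhibition above a per-plate cutoff, the mean of that plate's test compounds plus 3 SD, cut at about 27% in these data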
CHRM4 agonist = human M4 muscarinic receptor agonists, primary screen, CHO-K1 cells, Fluo-8 calcium fluorescence; Muscarinic acetylcholine receptor M4 (Homo sapiens), P08173; CHO-K1 hM4/Gqi5; vehicle 0%, full acetylcholine response 100%; activation, % at 3 µM; 0.14% of 360,000 active; AID 624127, 2012;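 active means activation above the run mean over all test wells plus 3 SD, cut at about 32% in these data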;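 further: peak over basal fluorescence ratio per well then scaled between controls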
CHRM4 antagonist = human M4 muscarinic receptor antagonists, primary screen, CHO cells, Fluo-8 calcium fluorescence; CHO-hM4 cells, ACh EC80; 0.73% of 360,000 active; inhibition, % at 3 µM;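 active means inhibition above its plate's cutoff, the mean inhibition of sample wells plus 3 SD, cut at about 27% in these data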
M4 PAM = human M4 muscarinic receptor positive allosteric modulators, primary screen, CHO-K1 cells, Fluo-8 calcium fluorescence | Muscarinic acetylcholine receptor M4 (Homo sapiens), P08173 | CHO-K1 hM4/Gqi5, ACh EC20; 0% = ACh EC20, 100% = maximal ACh | activation, % at 3 µM | 0.4% of 360,000 active | AID 624126, 2012;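 active means activation above its plate's cutoff, the mean activation of sample wells plus 3 SD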
M5 ag = human M5 muscarinic receptor agonists, primary screen, CHO-K1 cells, Fluo-8 calcium fluorescence; activation, % at 3 µM; CHO-K1 hM5 cells; 0% DMSO wells, 100% maximal acetylcholine response; 0.19% of 360,000 active; Muscarinic acetylcholine receptor M5 (Homo sapiens), P08912; AID 624037, 2012;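 active means activation above the run's mean over test compounds plus 3 SD, cut at about 23% in these data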;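 further: signal is peak over basal fluorescence ratio across the kinetic read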
Of the large screens only hits and unclear results are named; the others gave an inactive call; ! = a repeat was not active. Most compounds without a hit are left out; they make up all but 1.9% or so of the library.

O=C(NN=C1CCCC1)c1n[nH]c2c1CCC2	M4 PAM 27
O=C(CCCc1ccccc1)NCCCN1CCOCC1	none
CC(=O)c1cccc(N=C2NC(=O)CS2)c1	none
COc1ccc(-c2nnc(SCC(=O)Nc3ccc(C(=O)O)cc3)n2-c2ccc(Cl)cc2)cc1	M4 PAM 13.2
CCOC(=O)c1ccc(N2CCN(c3ccccc3F)CC2)c(NC(=O)Nc2cccc(OC)c2)c1	CHRM5 antagonist 45
Cc1ccc(SCc2[nH]nc3c2C2(C(=O)Nc4ccc([N+](=O)[O-])cc42)C(C#N)=C(N)O3)cc1 (stereo not given)	M5 PAM 25, M4 PAM 51
O=C(Nc1nnc(C23CC4CC(CC(C4)C2)C3)s1)c1ccc(N2C(=O)CCC2=O)cc1	CHRM4 antagonist 59.7
CN(C)CC#CCC(O)(c1ccccc1)C1CCCCC1 (stereo not given)	CHRM5 antagonist 95.5, CHRM4 antagonist 92.5
CCCOc1ccc(C(=O)NCCCn2ccnc2)cc1	none
Cn1ccnc1SCC(=O)NC1CCCCC1	none
COCCNCC(=O)N1c2ccccc2Sc2ccccc21	CHRM5 antagonist 57, CHRM4 antagonist 31
COc1cccc(CN2CCNC(=O)C2CC(=O)NCCCN2CCCC2=O)c1 (stereo not given)	M4 PAM 15.0
Cc1ccc(S(=O)(=O)/C=C2\OCc3ccccc32)cc1	none
C[C@H](NC(=O)c1ccccc1)C(=O)OCC(=O)Nc1ccc(Cl)cn1	none
CCOC(=O)C1=CC[C@@H](c2ccccc2)N(S(=O)(=O)c2ccc(C)cc2)[C@H]1C=C(C)C	none
OCCC1CN(Cc2nc(-c3ccccc3)cs2)CCN1Cc1ccc(F)cc1 (stereo not given)	none
C#CCOCCOCCOCCNc1nc(N2CCN(C(=O)C([C@@H](C)O)n3cc([C@@H](N)CCCCN)nn3)CC2)nc(N2CCN(C(=O)[C@H](CC(N)=O)n3cc(C(N)[C@@H](C)CC)nn3)CC2)n1 (stereo not given in full)	CHRM4 antagonist 35.0
O=C(COc1cccnc1[N+](=O)[O-])c1c[nH]c2ccccc12	CHRM4 antagonist 33.6
CCC1CCCCN1CCCNC(=O)c1ccc2c(c1)N(Cc1ccc(F)cc1)C(=O)c1ccccc1S2=O (stereo not given)	CHRM4 antagonist 29
O=c1c2cccnc2n(-c2ccccc2)n1Cc1c(Cl)cccc1Cl	none
CC1(C(=O)NCCC#N)CCN1C(=O)c1ccccc1CCc1ccccc1 (stereo not given)	none
Cc1cccc(/C=N/n2c(C)cc(C)c(C#N)c2=O)c1	M4 PAM 41
C[C@@H]1CN([C@H](C)CO)C(=O)c2c(c3ccccc3n2C)-c2ccccc2CO[C@H]1CN(C)Cc1ccc(Oc2ccccc2)cc1	none
Cc1noc(C)c1C(=O)Nc1ccc(S(=O)(=O)N2CCC(C)CC2)cc1	none
Cc1cc(F)ccc1C(O)c1ncc(-c2cccc(OCc3ccccc3)c2)[nH]1 (stereo not given)	none
CCN1C(=O)/C(=C2\Sc3ccccc3N2CC)OC1=S	M4 PAM 23
O=C1CCC(c2ccccc2)(C2CCN(Cc3ccccc3)CC2)C(=O)N1 (stereo not given)	CHRM5 antagonist 98.9, CHRM4 antagonist 99.2
CC(C)(C)C(=O)c1sc2nc(-c3cccs3)cc(C(F)(F)F)c2c1N	none
COc1ccc(NC(=S)NC(NC(=O)c2cccc(C)c2)C(Cl)(Cl)Cl)c([N+](=O)[O-])c1 (stereo not given)	none
O=C(COC(=O)c1ccccn1)NC12CC3CC(CC(C3)C1)C2	CHRM4 antagonist 29.7
O=C(NNC(=O)c1cccs1)c1ccco1	M5 PAM 21
CCN(CC)C(=O)C1=C(C)N(Cc2ccc(OC)cc2)C(=O)C(CC(=O)NCCN2CCOCC2)C1 (stereo not given)	none
CCCCCNC(=O)C(c1cccc2ccccc12)n1c(=O)c(-c2cc3ccccc3[nH]2)nc2ccccc21 (stereo not given)	none
COc1cccc(-c2oc3c(c2-c2ccc(OC)nc2)C(O)CCC3)c1 (stereo not given)	none
COc1ccc(Nc2ncnc3sccc23)cc1	none
CCOC(=O)C(=O)N(C)c1c(CC)nc2c(OCc3ccc(OC)cc3)cccn12	none
C=C(C)[C@@H]1C2=CC(C(=O)OC)=C(C[C@H](C(=C)C)[C@H]3O[C@H]3C3=C[C@H]1OC3=O)O2	none
Cc1ccc(NC(=O)C2(C)CCN2Cc2csc3ccccc23)cc1 (stereo not given)	CHRM4 antagonist 45.9
COc1ccc(/C=C2\SC(=S)N(CCC(=O)N(CCO)Cc3ccccc3)C2=O)cc1OC	M4 PAM 37
O=S1(=O)CC(N2CCCCC2)CN1Cc1cn(Cc2cccc(C(F)(F)F)c2)nn1 (stereo not given)	none
CCc1nc2ccc(C(=O)Nc3cccc(NS(C)(=O)=O)c3)cn2c1N(C)CCN1CCOCC1	none
CCOC(=O)Nc1ccc2nc(-c3cscn3)[nH]c2c1	none
Nn1c(SCC(=O)N2CCCC2)nnc1-c1cccs1	none
O=C(O)c1ccc(CSc2nnc(COc3ccccc3)o2)cc1	none
CN(Cc1ccccc1)C(=O)[C@@H]1CCCN1C(=O)[C@@H]1CCCN1C(=O)c1cccc(Cl)c1	none
O=C(NC(=S)NNC(=O)c1cccs1)c1ccccc1	CHRM5 antagonist 27
Cc1nc2ccccn2c1-c1csc(Nc2cccc(O)c2)n1	none
COc1ccc(-c2nc(NCCN(C)C)nc3ccsc23)c(C)c1	none
CCOc1cc2c3c(c1)C1(OCCO1)C(=O)N3C(C)(C)CC2C (stereo not given)	none
COc1ccc(C=O)cc1COc1ccccc1F	M4 PAM 21.1
Cc1ccccc1/C=N/NC(=O)Cn1nnc(N)n1	none
CC(C)(C)C(=O)NC(=S)NNC(=O)c1ccc(-c2ccccc2)cc1	CHRM5 antagonist 97, CHRM4 agonist 141, CHRM4 antagonist 98, M5 ag 101
CC1=NN(c2cccc(C(=O)O)c2)C(=O)/C1=C\C=C/c1ccccc1	M4 PAM 24.0
Cc1ccc(-n2cccc2/C=C2/C(=N)N3C(=NC2=O)SN=C3S(C)(=O)=O)cc1Cl	M5 PAM 19, CHRM5 antagonist 28, CHRM4 antagonist 31
COC(=O)c1ccc(CN2CCC(CO)(CCOc3ccccc3)CC2)cc1	CHRM5 antagonist 27.1, CHRM4 antagonist 48.2
CCCCCCCNC(=O)CN1C(=O)CSc2ccc(S(=O)(=O)N3CCOCC3)cc21	CHRM5 antagonist 29.9

Compound activity as filed in PubChem BioAssay.
